An excerpt weighted towards active compounds, which were near 9.6% of everything screened.
PTEN del growth: PTEN-deleted cell growth suppression. viability, % at 10 µM. 140,000 tested, 1.2% active. HCT116 PTEN-null viability, CellTiter-Glo, 60 h; hits give low values. AID 827;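 active = viability at or below a set limit, 4 SD under the median of all tested compounds, cut at about 3.7% in these data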;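 note: PTEN knockout HCT116 line with beta catenin targeted HCT116 as companion control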
TNAP inh hi DEA: blocks human TNAP under high phosphate acceptor concentration. P05186. purified TNAP, CDP-star luminescence, 1 M DEA. inhibition, % at 20 µM. 200,000 tested, 0.03% active;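 active = over 50% inhibition of tissue-nonspecific alkaline phosphatase at 20 µM in the single-dose screen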;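 note: plate controls were DMSO wells for no effect and EDTA-quenched wells as full inhibition for full effect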
Target sequence (P05186 whole entry, looked up): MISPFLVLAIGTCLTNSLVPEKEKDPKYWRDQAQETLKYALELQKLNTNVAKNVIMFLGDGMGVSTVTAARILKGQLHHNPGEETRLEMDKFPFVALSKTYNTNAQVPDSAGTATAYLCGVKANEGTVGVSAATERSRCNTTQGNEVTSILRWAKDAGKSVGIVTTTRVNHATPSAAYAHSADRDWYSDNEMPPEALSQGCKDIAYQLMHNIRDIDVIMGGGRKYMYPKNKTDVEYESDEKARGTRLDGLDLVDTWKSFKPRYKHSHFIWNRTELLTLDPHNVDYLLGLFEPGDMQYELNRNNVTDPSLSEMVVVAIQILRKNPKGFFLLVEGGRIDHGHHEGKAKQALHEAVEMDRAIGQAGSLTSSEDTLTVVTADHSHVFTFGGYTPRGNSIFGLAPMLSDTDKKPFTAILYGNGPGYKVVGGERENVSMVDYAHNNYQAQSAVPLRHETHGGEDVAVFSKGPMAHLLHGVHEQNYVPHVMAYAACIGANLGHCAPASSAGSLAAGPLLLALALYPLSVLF
TNAP act hi DEA: increases human TNAP activity under high phosphate acceptor concentration | activation factor at 20 µM | 200,000 tested, under 10 active | purified TNAP, CDP-star luminescence, 1 M DEA, 30 min; hits give high values; 0 = EDTA background, 1 = DMSO-only activity;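 active = activation factor at least 2 at 20 µM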
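Dosing: 20 µM single point. System: human TNAP. Amount: TNAP 1/800 final. Incubation: 30 min, room temperature. Read-out: TNAP activation factor scaled between EDTA and DMSO control wells. Signal: luminescence from CDP-star hydrolysis. Medium: 1 M DEA, pH 9.8, Mg2+, Zn2+. Control set: EDTA negative control, DMSO positive control.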
TNAP inh noacc: inhibitors of human TNAP without phosphate acceptor; 200,000 tested, 0.26% active; inhibition, % at 20 µM; purified TNAP, CDP-star luminescence, 30 min; P05186;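 active = tissue-nonspecific alkaline phosphatase inhibition above about 50% at 20 µM in the single-dose screen, limit read from the data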;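 note: 0% = DMSO negative control and 100% = EDTA positive control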
L major viab: inhibitors of Leishmania major promastigote growth. Leishmania major promastigotes, resazurin fluorescence viability. 200,000 tested, 9% active. inhibition, % at 10 µM; in the data active = inhibition above about 50%;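 note: promastigotes grown with compound for 44 hours at 28 °C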
HCT116 bCat-KO: beta-catenin-lacking colon tumor cell growth suppression; HCT116 beta-catenin knockout viability, CellTiter-Glo, 60 h; hits give low values; viability, % at 10 µM; 140,000 tested, 1.5% active;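 active = viability at or under a set limit, the compound median less 4 SD, cut at about 6% in these data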;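 note: 0% = Hyamine 1622 control at 20 µM and 100% = untreated cell control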
Numbers without * were called inactive; . = not tested or not shown.

SMILES	PTEN del growth	TNAP inh hi DEA	TNAP act hi DEA	TNAP inh noacc	L major viab	HCT116 bCat-KO
Cc1ccc(C(C(=O)NC2CCCC2)N(Cc2ccco2)C(=O)CCC(=O)Nc2cc(C)on2)cc1 (stereo unspecified)	72	-1	1	-7	82*	79
S=C(NCCc1ccccc1)Nc1ccc(Cl)cc1	82	-1	1	-11	19	74
CCN(Cc1ccccc1)Cc1nnnn1Cc1ccccc1	.	-9	1.1	-12	17	.
O=[N+]([O-])c1cc(Cl)cc(/C=N\Nc2ccccn2)c1O	12	14	0.9	15	98*	13
Cc1cc(C)n2nc(SC(C)C(=O)Nc3ccc(Cl)cn3)nc2n1 (stereo unspecified)	.	-2	1	-4	5	.
COCCNC(=S)NCCc1ccc(Cl)cc1Cl	.	-4	1	-14	-2	.
CCOC(=O)Cc1csc(NC(=S)NC(=O)CC(C)C)n1	83	-6	1.1	7	54*	79
CC1=C(C(=O)OCC2CCCO2)C(c2ccc(Cl)cc2)NC(=O)N1 (stereo unspecified)	.	0	1	-3	-5	.
Cc1ccccc1NC(=O)COC(=O)c1cc(=O)c2ccccc2o1	.	-3	1	-8	-4	.
Cc1ccccc1S(=O)(=O)c1c(C)cc(C)n(C)c1=O	.	-6	1.1	-6	2	.
O=C(CCN1C(=O)S/C(=C\c2cccs2)C1=O)NC1=NCCS1	96	-4	1	8	28	98
O=c1c2c3c(sc2n(CCN2CCOCC2)c(=O)n1Cc1ccco1)CCCCC3	86	-4	1	-6	24	77
Cc1cccc(NC(=O)c2cc(NC(=O)C3CCCCC3C(=O)O)ccc2Cl)n1 (stereo unspecified)	113	-5	1	-8	3	95
Cc1ccc(-n2c(C)cc(C(=O)COc3cccnc3[N+](=O)[O-])c2C)cc1	61	0	1	-1	-2	78
c1ccc(CCNc2nc(-c3ccccn3)cs2)cc1	.	-4	1	-7	100*	.
CCCn1c(SCC(=O)NC(=O)NC(C)(C)C)n[nH]c1=O	.	-1	1	0	-6	.
COc1ccc(Sc2ccc(/C=C3\C(=O)NN(c4ccccc4)C3=O)o2)cc1	56	17	0.8	17	56*	61
N#CC1(Cc2ccccc2)c2ccccc2C=CN1C(=O)c1ccccc1 (stereo unspecified)	90	-1	1	-2	82*	93
COC1=C(c2ccccc2)C(=O)c2ccccc2C1=O	2.0*	9	0.9	1	-3	1.9*
CCOc1ccc(C2C(C#N)=C(N)N(c3sc4c(c3C#N)CCCC4)C3=C2C(=O)CCC3)cc1 (stereo unspecified)	74	-5	1	-2	57*	80
CC(C)CNC(=O)C1CCN(Cc2ccc(OCc3ccccc3)cc2)CC1	68	-2	1	-15	32	61
COc1ccc(/C=N/n2c(N)nc3ccccc32)cc1OC	95	-8	1.1	-6	30	91
COC(=O)c1cc([N+](=O)[O-])ccc1N1CCN(Cc2ccccc2)CC1	84	0	1	-4	44	90
O=C1NN(c2ccccc2)C(=O)/C1=C\c1ccc(-c2cc([N+](=O)[O-])ccc2O)o1	.	44	0.6	52*	-11	.
Cc1cc(C)c2nc(C(F)(F)F)nc(NCCCN3CCOCC3)c2c1	38	-1	1	-10	95*	23
SMILES	PTEN del growth	TNAP inh hi DEA	TNAP act hi DEA	TNAP inh noacc	L major viab	HCT116 bCat-KO
CCNS(=O)(=O)c1ccc(NC(=O)CC(C)c2ccccc2)cc1 (stereo unspecified)	.	-4	1	-14	1	.
CCOC(=O)c1ccc(NC(=O)c2cn(CCC#N)nc2-c2ccc3c(c2)OCCO3)cc1	84	-2	1	-65	68*	96
COc1cc(NC(=S)NC(C)(C)C)c(OC)cc1Cl	.	-5	1	-10	67*	.
O=C(NNc1cccc(Cl)n1)Nc1ccccc1	96	2	1	-13	39	92
COc1ccc(NC(=O)CSc2ccc3nnc(-c4cccnc4)n3n2)c(OC)c1	.	0	1	-3	-6	.
CCOC(=O)C1=C(C)OC(N)=C(C(=O)OCC)C1c1cccnc1 (stereo unspecified)	82	-1	1	-7	84*	86
COc1cc(-c2nc3ccc4ccccc4c3c3c2CCC3)cc(OC)c1O	81	3	1	-10	99*	81
COc1ccc(OC)c(S(=O)(=O)Nc2cnc3ccccc3c2)c1	86	82*	0.2	94*	1	84
COc1ccc(/C=N/Nc2nnc(-c3ccccc3)c(=O)[nH]2)cc1	2.9*	-1	1	-52	0	4.5*
CC[n+]1c(/C=C/c2c[nH]c3ccccc23)ccc2cc(C)ccc21	.	61*	0.4	60*	100*	.
CCOc1cc(CNc2ccc3cn[nH]c3c2)ccc1OC	72	0	1	-14	79*	87
CCOC(=O)C1=C(N)n2c(s/c(=C\c3ccncc3)c2=O)=C(C(=O)OCC)C1c1ccncc1 (stereo unspecified)	.	-1	1	-2	52*	.
CN(C)/C=N/c1nc2nccc(-c3ccccc3)n2n1	.	6	0.9	-6	9	.
O=C(CSc1cccs1)Nc1cccc2ccccc12	92	2	1	10	64*	94
Cc1cc(C)cc(N(C(=O)CCC(=O)Nc2cc(C)on2)C(C(=O)NC2CCCC2)c2ccco2)c1 (stereo unspecified)	.	-2	1	-3	88*	.
Cc1ccc(-c2nn(C)c(=O)c3ccccc23)cc1S(=O)(=O)NCCN(C)C	.	-6	1.1	-1	15	.
COC(=O)c1c(C)[nH]c(-c2csc(N)n2)c1C	.	2	1	-16	2	.
CCOC(=O)Cc1csc(NC(=O)c2c(O)c3ccccc3n(CC(C)C)c2=O)n1	16	-4	1	-3	79*	19
Cc1ccc(C(=O)OCC(=O)c2c[nH]c3ccccc23)cc1NC(=O)c1ccco1	.	-6	1.1	-14	69*	.
O=C(CN(C(=O)c1csnn1)c1cccc2c1CCCC2)NC1CCCC1	.	2	1	-8	5	.
CCCOc1ccc(C(=O)NNC(=S)NC(C)=O)cc1	11	-5	1	-79	97*	9
CSc1ccc(C2c3[nH]c4ccccc4c3CCN2C(=O)c2cc(C)n(C)n2)cc1 (stereo unspecified)	.	-6	1.1	-12	43	.
COc1ccc2nc(SCC(=O)N3CCCCC3)c(C#N)cc2c1	.	-3	1	-4	58*	.
CCCn1c(=N)n(CC(O)COc2cccc(C)c2)c2ccccc21 (stereo unspecified)	3.2*	-5	1.1	0	96*	2.6*

Source: PubChem BioAssay
